Most compounds without a hit are left out; they make up all but 1.9% or so of the library.
GRK2 aptamer HTS = human GRK2 inhibition via aptamer displacement. P25098. bead flow cytometry, FAM-aptamer displacement from GRK2. inhibition of aptamer binding, % at 10 µM. 330,000 compounds, 0.59% hits. AID 488847;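 active = inhibition of aptamer binding above 40%, roughly 3 SD of noise, on plates passing a quality check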;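 also: median bead fluorescence of bound FAM aptamer so fluorescent compounds give negative values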
SR-BI DiI-HDL act = enhances SR-BI lipid uptake from DiI-HDL; CHO ldlA[mSR-BI] cells, DiI-HDL uptake fluorescence, 3 h; 100 = double the neutral-control signal; activation, % at 12.5 µM; 320,000 compounds, 0.096% hits; AID 504775;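 active = mean replicate activation of at least 60% and every replicate at or above 60%; inconclusive = mean or all-replicate condition met, but not both; inactive = mean below 60% and not all replicates reaching 60%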;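 also: 0% = median plate neutral-control signal and 100% = twice that signal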
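Test system: SR-BI-overexpressing, LDLR-lacking CHO cells; Also added: labelled HDL, 10 µg/mL; Measured by: bottom-read cell fluorescence after medium removal, ex 550/em 595 nm; Timing: 3 h uptake period with compound, 37 °C; Buffer or medium: F12, 0.5% BSA, 25 mM HEPES; Doses: single compound concentration, delivered by pin transfer.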
Rin1-Abl PPI inh = inhibitors of human Rin1-Abl protein interaction. P00519+Q13671. TR-FRET Rin1/Abl binding, biochemical. inhibition, % at 7.35 µM. 360,000 compounds, 0.4% hits; in the data active = inhibition above about 5%, passing the limit was not always enough
SR-BI DiI inh = blocks mouse SR-BI lipid uptake from DiI-HDL. ldlA[mSR-BI] CHO cells, DiI-HDL uptake fluorescence, 3 h. inhibition, % at 12.5 µM. 320,000 compounds, 0.96% hits. AID 488896;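 active = mean replicate inhibition of at least 70% and a set share of replicates each scoring 70 or more; inconclusive = meets just one of the two criteria; inactive = fails both criteria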;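 also: 0% = median of neutral control wells and 100% = median of positive control wells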
Active calls of the source: *; ? = inconclusive; . = no result given.

SMILES	GRK2 aptamer HTS	SR-BI DiI-HDL act	Rin1-Abl PPI inh	SR-BI DiI inh
O=C1C(=O)c2ccccc2C(O)=C1c1ccccc1F	2.0	-2.9	-7.0	14.0
O=C(NCC(c1ccc(F)cc1)N1CCOCC1)c1ccco1 (centres undefined)	1.0	18.3	2.0	-18.3
O=C(Nc1ccc(N2CCCC2)cc1)c1cccc(-c2cc3ccccc3oc2=O)c1	0.0	-90.0	2.6	90.0*
CSCCNC(C)=O	61.0*	.	.	.
CC(=O)Oc1cc2cccc(OC(C)=O)c(=O)c2c(OC(C)=O)c1OC(C)=O	6.0	5.8	22.9*	-5.8
C[C@]12CC[C@H](O)CC1=CCC1C2CC[C@@]2(C)C1CC[C@@H]2NCc1ccccc1 (some centres undefined)	.	.	0.8	.
CC(C)C(NC(=O)C12CC3CC(CC(C3)C1)C2)C(=O)N/N=C/C1=C(N2CCOCC2)C(=C\c2ccc([N+](=O)[O-])cc2)/CC1 (centres undefined)	3.0	-98.9	-3.8	98.9*
COc1cccc(C(=O)N2N=C(c3cccc(OC)c3)CC2(O)C(F)(F)F)c1 (centres undefined)	3.0	7.7	4.5	-7.7
CCN(c1ccccc1)S(=O)(=O)c1ccc(Cl)c(NC(=O)CNC(C)c2ccccc2)c1 (centres undefined)	0.0	1.1	4.5	-1.1
O=C(CCCOc1ccccc1)Nc1ccc(Cl)c(S(=O)(=O)N2CCOCC2)c1	0.0	10.4	-0.5	-10.4
COc1ccc(C(C)=O)cc1COC(=O)CNC(=O)c1ccc(Cl)cc1	0.0	-58.9	3.6	58.9
C[C@H](CO)N1C[C@H](C)[C@H](CN(C)Cc2ccncc2)Oc2cc(-c3ccccc3F)ccc2S1(=O)=O	.	.	4.1	.
COc1ccc(OC(F)(F)F)cc1CC1(C)C(=O)Nc2ccc(S(=O)(=O)NC3CCCCC3)cc21 (centres undefined)	.	.	0.2	.
O=C(COC(=O)c1cc([N+](=O)[O-])ccc1N1CCOCC1)c1ccc(Br)cc1	0.0	-78.8	-2.9	78.8*
CCN(CC)CCNC(Cc1ccccc1)c1cccc(OC)c1 (centres undefined)	.	-5.0	2.0	5.0
CCN(CC)S(=O)(=O)c1ccc(N2CCOCC2)c(NC(=O)COc2ccccc2C#N)c1	3.0	-5.3	1.8	5.3
CN1CCCCC1(C)C(=O)NCc1cc(Cl)ccc1F (centres undefined)	.	.	-0.2	.
O=C(NCc1ccccc1)c1cccc(COc2ccc3c(c2)CCC3)c1	0.0	10.5	-0.3	-10.5
COc1ccc2c(c1)CCc1cc(C(=O)N3CCN(c4ccc(N5CCOCC5)nn4)CC3)sc1-2	4.0	-77.2	-7.2	77.2*
CCN(CC(=O)NCc1cccs1)C(=O)c1cccc(S(=O)(=O)N(C)C)c1	1.0	18.1	1.9	-18.1
Cc1cnc(CNc2nc3cc(-c4ccccc4C)sc3c(=O)n2C)cn1	.	.	-13.5	.
CN(CC(=O)Nc1ccc(N2CCOCC2)cc1)C(=O)CCNC(=O)c1ccccc1Cl	1.0	-3.7	-0.9	3.7
Fc1cccc(Cc2c(-c3ccco3)nc3c(Cl)cc(C(F)(F)F)cn23)c1	.	.	4.6	.
CCOC(=O)c1c(-c2ccccc2)csc1NC(=O)/C(C#N)=C\c1ccc(O)c(OC)c1	.	-84.6	0.8	84.6*
COc1ccc(O)c(/C=N/Nc2nc(C)cc(-c3ccccc3)n2)c1	1.0	-87.6	1.4	87.6*
SMILES	GRK2 aptamer HTS	SR-BI DiI-HDL act	Rin1-Abl PPI inh	SR-BI DiI inh
CCCCN1C(=O)/C(=C/C=C2\SCCN2C)SC1=S	.	-71.1	-7.9	71.1*
C=C(C)C(=O)Nc1ccc2c(c1)OCCOCCOCCO2	93.0*	-1.8	3.1	1.8
CCC(C)C(=O)Nc1nc(C)c(-c2csc(Nc3ccccc3OC)n2)s1 (centres undefined)	0.0	-77.9	0.3	77.9*
CCOC(=O)c1c(-c2ccc(C)cc2)csc1NC(=O)/C(C#N)=C/c1ccc(O)c(OC)c1	.	-33.6	6.0	33.6
COc1ccc(NC(=O)CN2C(=O)S/C(=C/c3cccn3-c3ccc(C(=O)O)cc3)C2=O)cc1	49.0*	9.3	0.5	-9.3
COc1ccc(CCNC(=O)COc2ccc(N(C)S(=O)(=O)c3ccc(C)cc3)cc2)cc1	0.0	.	1.6	.
CCOc1ccccc1NC(=O)CCCNC(=O)Cn1cnc2sc(C)c(C)c2c1=O	.	-72.4	-2.2	72.4*
CN(C)c1ccc(/C=N/NC(=O)c2ccc(CN3CCOCC3)cc2)cc1Br	3.0	-84.3	1.8	84.3*
COc1ccc(NC(=O)CCCNC(=O)Cn2cnc3sc(C)c(C)c3c2=O)c(OC)c1	0.0	1.5	0.4	-1.5
COC(=O)c1sc2ncn(CC(=O)NCCc3ccc(OC)c(OC)c3)c(=O)c2c1C	0.0	-75.8	2.2	75.8*
COc1ccccc1CCC(=O)N1CCN(S(=O)(=O)c2cc(C(F)(F)F)ccc2Cl)CC1	1.0	-18.8	5.7	18.8

Source: PubChem BioAssay
